Measurements from ChEMBL document CHEMBL1135419, “Molecular docking and high-throughput screening for novel inhibitors of protein tyrosine phosphatase-1B” (J Med Chem, 2002).

biological target: T1, Tyrosine-protein phosphatase non-receptor type 1 (Homo sapiens, UniProt P18031); assay: Inhibition of human Protein-tyrosine phosphatase 1B (PTP1B) dephosphorylation of insulin receptor peptide
T1 sequence (P18031 whole entry): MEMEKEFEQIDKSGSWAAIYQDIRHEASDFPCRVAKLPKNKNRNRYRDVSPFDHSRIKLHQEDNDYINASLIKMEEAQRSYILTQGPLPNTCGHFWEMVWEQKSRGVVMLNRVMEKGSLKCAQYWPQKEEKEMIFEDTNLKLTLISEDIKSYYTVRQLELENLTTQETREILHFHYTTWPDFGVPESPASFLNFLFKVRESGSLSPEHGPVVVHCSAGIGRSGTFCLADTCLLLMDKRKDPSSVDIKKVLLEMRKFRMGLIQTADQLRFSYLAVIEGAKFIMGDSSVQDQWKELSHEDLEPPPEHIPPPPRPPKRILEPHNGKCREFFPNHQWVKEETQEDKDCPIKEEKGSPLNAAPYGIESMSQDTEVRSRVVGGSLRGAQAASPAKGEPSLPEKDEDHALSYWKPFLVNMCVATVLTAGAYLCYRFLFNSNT
Outline: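 Human recombinant PTP1B (residues 1-322) with 50 µM phosphopeptide substrate, room temperature, stopped with malachite green reagent, absorbance read at 620 nm. Docking-set assay: 1 nM enzyme in 25 mM HEPES pH 7.4, 125 mM NaCl, 1 mM EDTA, 10% glycerol, 10 mM DTT, no albumin, 10 min, DMSO below 10%, triplicates. HTS assay: 0.9 nM enzyme, pH 7.0, 0.03% BSA, 60 min.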

Going from `CC1=NN(c2cccc(Cl)c2)C(=O)/C1=C\c1ccc(-c2ccc(C(=O)O)c(Cl)c2)o1` to `O=C(O)c1ccc(-c2ccc(/C=C3/S/C(=N\c4ccccc4)N(c4ccccc4)C3=O)o2)cc1O`, the IC50 falls from 19.3 µM to 9 µM (2.1-fold). The second is the more potent here.

Compared with `CSc1[nH]nc(NC(=O)c2ccc(Cl)c(Cl)c2)c1S(=O)(=O)c1ccc(Cl)cc1`, `O=C(Nc1ccccc1)Nc1cc(-c2ccc(Cl)cc2)nn1-c1ccccc1` is 5.3-fold lower in IC50: 63.9 µM for the first, 12 µM for the second.

Going from `O=C(O)c1ccc(N2C(=O)/C(=C\C=C\c3ccccc3)SC2=S)cc1` to `O=C(O)c1ccc(/C=C2/SC(=S)N(Cc3ccccc3)C2=O)cc1`, the IC50 rises from 4.4 µM to 21.6 µM (4.9-fold). The first is the more potent here.

Compared with `O=C(Nc1ccc(O)cc1)/C(=C/c1c[nH]c2ccccc12)NC(=O)c1ccccc1`, `Oc1cccc(-c2nc(-c3ccc(-c4ccccc4)cc3)c(-c3ccc(-c4ccccc4)cc3)[nH]2)c1` is 2.5-fold lower in IC50: 21.5 µM for the first, 8.6 µM for the second.

Compared with `COC(=O)c1ccc2nc(NC(=O)COC(=O)c3ccc(Br)o3)sc2c1`, `O=C1NC(=O)C(=Cc2ccc(Sc3nc4ccc([N+](=O)[O-])cc4s3)c([N+](=O)[O-])c2)C(=O)N1` is 8.4-fold lower in IC50: 34.4 µM for the first, 4.1 µM for the second.

Work on `CCOc1cc(/C=C2/N=C(c3ccc4c(c3)OCO4)OC2=O)cc(Cl)c1OC(C)=O` yielded an IC50 of 35 µM.
